Assay [1] deals with Pantothenate synthetase (Mycobacterium tuberculosis (strain ATCC 25618 / H37Rv)) (UniProt P9WIL5). In words: Recombinant Mtb pantothenate synthetase (PanC) inhibitors, coupled enzyme, confirmatory (AID 375; call rule not given here;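 also: 0% = full reaction with vehicle and 100% = no enzyme background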). The following applies: coupled enzyme assay; at 10 µM, stronger effect = higher value.
A short description of assay [2]: reducers of endogenous Her2 protein level, primary screen, SKBR3 breast tumor cells, AlphaScreen, ATP viability (AID 461).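 As to Her2 level: lower value means less Her2 protein in the cells.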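 As to viability: percent of carrier control wells set as 100% viability.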 The following applies: 18-24 h, measured here: SKBR3 viability, ATP luminescence, at 10 µM. In general terms: In Alpha technology, singlet oxygen from a donor bead excites a nearby acceptor bead.
Assay [3] has as its target Receptor tyrosine-protein kinase erbB-2 (Homo sapiens) (UniProt P04626). The description is as above. The following applies: 18-24 h, at 10 µM, stronger effect = lower value.
Assay [4] is described as follows: SK-BR-3 cell growth inhibitors, pilot screen, 24 h, human (AID 572;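 active = viability at or below 10% of carrier control in both of two separate runs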;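 also: compound exposure lasted between 18 and 24 h rather than exactly 24 h; 100% = carrier-treated control wells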). The following applies: SK-BR-3 viability, CellTiter-Glo luminescence, at 10 µM, stronger effect = lower value. (In general: In ATP-based viability assays light output follows the ATP content of the culture.)
A short description of assay [5]: HUVEC growth inhibition – cell-based, human, primary screen (AID 575;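 active = viability at or below 30% in both replicate assays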;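 also: 100% = median of untreated cell wells with 0.1% DMSO on each plate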). The following applies: HUVEC proliferation, CellTiter-Glo luminescence, 72 h; at 10 µM; stronger effect = lower value. Put shortly:
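Assay system: Primary human umbilical vein endothelial cells | Quantity: 1250 cells per well | Medium: Supplemented EBM, 2% fetal bovine serum | Detection: CellTiter-Glo luminescence measuring cellular ATP | Read-out: % viability vs DMSO wells | Plate: Collagen-coated 384-well format | Times: 72 h exposure, 37 °C, 5% CO2, 30 min RT equilibration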

Assay [6] in a line: growth inhibitors of H69AR lung tumor, primary screen, human, duplicate replicates (AID 580;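 active = viability at or under a set limit in both replicates, limit being median viability minus 3 SD, cut at about 48% in these data, passing the limit was not always enough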;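 also: 100% = mean luminescence of untreated wells and 0% = no signal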). The following applies: H69AR lung tumor cells viability, ATP luminescence, 72 h; at 10 µM; stronger effect = lower value.
Assay [7] can be described thus: reversal of MRP1-mediated doxorubicin resistance, pilot screen, H69AR cells, doxorubicin co-treatment (AID 601;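 active = viability loss from added drug above about 55%, and viability with drug at most 40%, in both replicates, limit read from the data, passing the limit was not always enough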). The following applies: CellTiter-Glo, 72 h, at 10 µM; for differential viability (reversal): stronger effect = higher value.
The nature of assay [8]: 384-well plate pilot, post-Golgi transport modulator project, inhibition of yeast transport mutant growth (AID 636; in the data active = inhibition above about 31%). The following applies: absorbance 615 nm, about 18 h, stronger effect = higher value.
Assay [9] in a line: growth suppression of yeast trafficking mutant, preliminary HTS, modulators of trafficking downstream of Golgi apparatus project, 1536-format plate, OD 615 nm (AID 637; in the data active = inhibition above about 30%). The following applies: yeast transport mutant growth, absorbance 615 nm, 18 h; stronger effect = higher value.
Setting [10] is: H69AR cells + 2 uM doxorubicin, measured here: viability with 2 uM doxorubicin, stronger effect = lower value.
Where [11] appears, read: H69AR cells, compound alone cytotoxicity.

The text below walks through data of PubChem BioAssay.

In general, inhibition refers to the relative decrease from the control value, in per cent. As usually defined, the viability is a read-out of living cells in per cent, often relative to untreated cells.

Calls of active or inactive are those of the source.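 The calls were made as follows, unless noted: active = Her2 level under about 52% in both replicate screens, with viability over 70% of control (limit read from the data); inconclusive = Her2 under the limit in one screen only, or viability under 70%; inactive = Her2 level above the set limit.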

Receptor tyrosine-protein kinase erbB-2 (Homo sapiens), sequence (P04626 whole entry, looked up): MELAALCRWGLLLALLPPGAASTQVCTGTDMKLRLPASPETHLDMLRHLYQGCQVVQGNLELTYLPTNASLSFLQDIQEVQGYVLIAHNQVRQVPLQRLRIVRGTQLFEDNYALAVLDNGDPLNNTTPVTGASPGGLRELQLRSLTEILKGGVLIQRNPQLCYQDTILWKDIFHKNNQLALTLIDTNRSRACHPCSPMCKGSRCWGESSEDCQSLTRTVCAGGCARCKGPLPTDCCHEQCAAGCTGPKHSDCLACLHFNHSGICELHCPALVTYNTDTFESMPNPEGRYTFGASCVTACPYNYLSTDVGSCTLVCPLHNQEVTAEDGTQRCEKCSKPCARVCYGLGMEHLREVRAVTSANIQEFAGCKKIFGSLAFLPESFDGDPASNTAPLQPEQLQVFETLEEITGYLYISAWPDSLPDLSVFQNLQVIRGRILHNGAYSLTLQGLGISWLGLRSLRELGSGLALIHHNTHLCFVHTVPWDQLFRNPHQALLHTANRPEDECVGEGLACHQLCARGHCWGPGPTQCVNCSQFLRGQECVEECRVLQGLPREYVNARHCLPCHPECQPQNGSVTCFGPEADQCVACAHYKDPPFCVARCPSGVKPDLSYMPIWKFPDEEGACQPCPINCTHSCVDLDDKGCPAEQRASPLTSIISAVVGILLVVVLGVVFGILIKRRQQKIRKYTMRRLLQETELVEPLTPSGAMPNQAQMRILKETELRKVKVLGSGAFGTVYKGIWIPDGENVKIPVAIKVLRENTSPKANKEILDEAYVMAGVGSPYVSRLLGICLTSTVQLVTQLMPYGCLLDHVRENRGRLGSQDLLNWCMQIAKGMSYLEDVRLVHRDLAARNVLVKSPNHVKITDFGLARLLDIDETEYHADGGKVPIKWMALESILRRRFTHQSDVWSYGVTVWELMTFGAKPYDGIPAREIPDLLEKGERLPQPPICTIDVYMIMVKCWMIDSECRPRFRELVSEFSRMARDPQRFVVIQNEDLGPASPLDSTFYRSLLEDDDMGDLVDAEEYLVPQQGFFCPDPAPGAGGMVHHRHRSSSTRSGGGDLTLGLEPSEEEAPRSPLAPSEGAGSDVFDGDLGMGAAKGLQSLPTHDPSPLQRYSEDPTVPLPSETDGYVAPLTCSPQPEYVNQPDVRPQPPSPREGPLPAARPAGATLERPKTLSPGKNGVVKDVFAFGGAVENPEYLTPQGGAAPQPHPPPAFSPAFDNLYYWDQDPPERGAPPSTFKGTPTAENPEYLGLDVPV
Pantothenate synthetase (Mycobacterium tuberculosis (strain ATCC 25618 / H37Rv)), sequence (P9WIL5 whole entry, looked up): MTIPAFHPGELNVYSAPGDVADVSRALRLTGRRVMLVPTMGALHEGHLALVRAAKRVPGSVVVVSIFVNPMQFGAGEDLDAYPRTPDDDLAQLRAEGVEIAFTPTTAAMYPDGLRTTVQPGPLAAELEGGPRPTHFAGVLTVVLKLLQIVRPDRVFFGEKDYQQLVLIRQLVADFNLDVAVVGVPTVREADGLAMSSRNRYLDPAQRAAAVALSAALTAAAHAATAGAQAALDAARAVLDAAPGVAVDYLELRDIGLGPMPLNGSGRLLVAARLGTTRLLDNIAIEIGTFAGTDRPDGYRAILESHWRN

As to `CCOC(=O)c1cccc([P+](=O)O)c1`, the inhibition was 0% (inactive) in [1], 3.95% (inactive) in assay [8] and -9.03% (inactive) in assay [9]. For the same compound, the viability in assay [2] is 92.5%; in assay [4], 92.5% (inactive); in assay [5] it was 96.3% (inactive); in assay [6], 96.5% (inactive); in assay [7] (setting [10]), 97.1%; in assay [7] (setting [11]) it was 96.5%. Further, the Her2 level in [3] was 114% (inactive). For the same compound, the differential viability (reversal) in assay [7] (H69AR cells + 2 uM doxorubicin) was -0.595% (inactive).
In the case of `O=c1[nH]c(=O)n(CCc2ccccc2)c(O)c1C=NCCN1CCNCC1`, the inhibition in assay [1] was 6% (inactive); in assay [8] it was -1.58% (inactive); in assay [9], 5.16% (inactive). Further, the viability in [2] is 99%; in assay [4], 99% (inactive); in assay [5], 108% (inactive); in [6], 93% (inactive); in assay [7] (setting [10]), 91.3%; in assay [7] (setting [11]), 93%. The Her2 level in assay [3] was 91.5% (inactive). Also, the differential viability (reversal) in assay [7] (H69AR cells + 2 uM doxorubicin) was 1.67% (inactive).
Consider `CC1CCN2c3nc4ccccn4c(=O)c3CC3(C(=O)N(C)C(=O)N(C)C3=O)C2C1` (stereo not given), for which the figures for the inhibition in assay [1], in [8] and in [9] were 0% (inactive), -1.32% (inactive) and 1.64% (inactive), respectively. Moreover, the viability was 101% in [2]; 101% (inactive) in [4]; 93% (inactive) in assay [5]; 93.5% (inactive) in assay [6]; 102% in [7] (setting [10]); 93.5% in assay [7] (setting [11]). In assay [3], the Her2 level was 72.5% (inactive). In assay [7] (H69AR cells + 2 uM doxorubicin), the differential viability (reversal) was -8.53% (inactive).
In the case of `O=C(c1ccc(CS(=O)(=O)c2ccccc2)o1)N1CCC2(CC1)OCCO2`, the inhibition is 0% (inactive) in [1], -2.11% (inactive) in [8] and -2.73% (inactive) in assay [9]. Besides, the viability in assay [2] was 90%; in [4], 90% (inactive); in [5] it was 96.5% (inactive); in [6], 85% (inactive); in assay [7] (setting [10]), 92%; in assay [7] (setting [11]), 85%. Moreover, the Her2 level in assay [3] was 112% (inactive). Besides, the differential viability (reversal) in assay [7] (H69AR cells + 2 uM doxorubicin) is -6.95% (inactive).
On to `O=C(CN1C(=O)CN=C(c2ccccc2)c2ccccc21)NCc1ccco1`, for which the inhibition in assay [1] was 2% (inactive); in [8] it was -3.42% (inactive); in assay [9], -5% (inactive). The viability is 98% in [2]; 98% (inactive) in [4]; 96.7% (inactive) in assay [5]; 80.4% (inactive) in [6]; 81.7% in [7] (setting [10]); 80.4% in [7] (setting [11]). Moreover, in [3], the Her2 level was 100% (inactive). Moreover, in [7] (H69AR cells + 2 uM doxorubicin), the differential viability (reversal) was -1.24% (inactive).
Turning to `CCN(CC)CCN=Cc1c(O)n(CCC2=CCCCC2)c(=O)[nH]c1=O`, the results for the inhibition in [1], in assay [8] and in assay [9] were 5% (inactive), -5.84% (inactive) and -4.29% (inactive), respectively. Also, the viability is 90.5% in assay [2]; 90.5% (inactive) in assay [4]; 62.5% (inactive) in assay [5]; 74.7% (inactive) in assay [6]; 86.1% in [7] (setting [10]); 74.7% in [7] (setting [11]). In addition, the Her2 level in assay [3] is 86% (inactive). Also, the differential viability (reversal) in [7] (H69AR cells + 2 uM doxorubicin) is -11.4% (inactive).
`O=C(O)c1nonc1-c1nonc1C(=O)O`: the figures for the inhibition in [1], in assay [8] and in assay [9] were 0% (inactive), -1.97% (inactive) and 6.39% (inactive), respectively. Also, the viability in [2] was 99%; in assay [4], 99% (inactive); in assay [5], 100% (inactive); in [6], 99% (inactive); in assay [7] (setting [10]) it was 97.5%; in assay [7] (setting [11]), 99%. The Her2 level in assay [3] was 114% (inactive). The differential viability (reversal) in assay [7] (H69AR cells + 2 uM doxorubicin) was 1.51% (inactive).
For the compound `CCCCn1c(O)c(C(CC)=Nc2cccc(C(=O)O)c2)c(=O)[nH]c1=O`, the values for the inhibition in [1], in [8] and in assay [9] were 0% (inactive), -2.67% (inactive) and -4.13% (inactive), respectively. Also, the viability in [2] is 97.5%; in assay [4] it was 97.5% (inactive); in assay [5], 96.9% (inactive); in assay [6], 102% (inactive); in [7] (setting [10]) it was 92.6%; in assay [7] (setting [11]), 102%. For the same compound, the Her2 level in assay [3] is 92% (inactive). Also, the differential viability (reversal) in assay [7] (H69AR cells + 2 uM doxorubicin) is 9.65% (inactive).
As to `COC(=O)CC1(Cc2ccccc2)C(=O)NC(=O)NC1=O`, the inhibition is 0% (inactive) in assay [1], -5.07% (inactive) in assay [8] and -0.98% (inactive) in assay [9]. The viability in assay [2] was 92.5%; in assay [4], 92.5% (inactive); in assay [5], 86.8% (inactive); in assay [6] it was 102% (inactive); in assay [7] (setting [10]) it was 88.4%; in assay [7] (setting [11]), 102%. For the same compound, the Her2 level in [3] is 96.5% (inactive). Also, the differential viability (reversal) in assay [7] (H69AR cells + 2 uM doxorubicin) is 13.1% (inactive).
For the compound `Cc1ccc(-n2c(O)c(C=NCCN3CCOCC3)c(=O)[nH]c2=O)cc1`, the inhibition in [1] is 3% (inactive); in [8], -5.2% (inactive); in assay [9] it was 2.26% (inactive). The viability in [2] was 124%; in assay [4], 124% (inactive); in assay [5], 93.4% (inactive); in assay [6] it was 102% (inactive); in assay [7] (setting [10]) it was 93.5%; in assay [7] (setting [11]), 102%. Besides, in [3], the Her2 level is 96.5% (inactive). Also, in assay [7] (H69AR cells + 2 uM doxorubicin), the differential viability (reversal) is 8.65% (inactive).
As for `CN(C)c1cc(N)c2c(n1)CCC2` (tested in a mixture with another compound), the inhibition in assay [1] is 0% (inactive); in assay [8], -4.49% (inactive); in assay [9], -5.17% (inactive). In addition, the viability in [2] was 113%; in assay [4], 113% (inactive); in [5], 102% (inactive); in [6] it was 86.1% (inactive); in [7] (setting [10]), 87.6%; in assay [7] (setting [11]), 86.1%. Besides, in assay [3], the Her2 level is 134% (inactive). Further, in [7] (H69AR cells + 2 uM doxorubicin), the differential viability (reversal) is -1.48% (inactive).
On to `CCOC(=O)C1CCCCC12C(C#N)=C(N)Oc1n[nH]c(C)c12` (stereo not given), for which the inhibition in assay [1] was 0% (inactive); in assay [8], 0.66% (inactive); in [9] it was 25.1% (inactive). Further, the viability is 91.5% in [2]; 91.5% (inactive) in assay [4]; 96% (inactive) in [5]; 93.3% (inactive) in [6]; 99.6% in assay [7] (setting [10]); 93.3% in assay [7] (setting [11]). Besides, in assay [3], the Her2 level was 94.5% (inactive). For the same compound, in assay [7] (H69AR cells + 2 uM doxorubicin), the differential viability (reversal) was -6.3% (inactive).
Take `Nc1ccccc1C(=O)OC1CSC1`: the figures for the inhibition in assay [1], in assay [8] and in [9] were 0% (inactive), -2.53% (inactive) and 1.45% (inactive), respectively. Also, the viability in assay [2] is 132%; in [4] it was 132% (inactive); in [5] it was 105% (inactive); in assay [6] it was 89.2% (inactive); in assay [7] (setting [10]) it was 88.7%; in [7] (setting [11]), 89.2%. Also, in [3], the Her2 level was 110% (inactive). Besides, the differential viability (reversal) in [7] (H69AR cells + 2 uM doxorubicin) is 0.43% (inactive).
On to `c1ccc(C2CC3CC(c4ccco4)N2O3)cc1` (stereo not given), for which the inhibition in assay [1] was 0% (inactive); in [8], -0.4% (inactive); in assay [9] it was -7.74% (inactive). Besides, the viability in [2] is 93%; in assay [4], 93% (inactive); in [5] it was 82.8% (inactive); in [6] it was 113% (inactive); in [7] (setting [10]) it was 90.9%; in assay [7] (setting [11]) it was 113%. Also, the Her2 level in assay [3] was 89.5% (inactive). Moreover, the differential viability (reversal) in [7] (H69AR cells + 2 uM doxorubicin) is 22.5% (inactive).
For `CCN1CCN(Cc2cc(Br)cc(OC)c2O)CC1`, the values for the inhibition in assay [1], in [8] and in [9] were 7% (inactive), -3.2% (inactive) and -6.19% (inactive), respectively. Also, the viability is 93.5% in assay [2]; 93.5% (inactive) in assay [4]; 110% (inactive) in [5]; 94.2% (inactive) in assay [6]; 97.1% in assay [7] (setting [10]); 94.2% in assay [7] (setting [11]). For the same compound, in [3], the Her2 level is 114% (inactive). Besides, the differential viability (reversal) in assay [7] (H69AR cells + 2 uM doxorubicin) is -2.88% (inactive).
